# Test results taken from ChEMBL document CHEMBL4715787, “Radiofluorinated N-Octanoyl Dopamine ([F]F-NOD) as a Tool To Study Tissue Distribution and Elimination of NOD in Vitro and in Vivo” (J Med Chem, 2016).
# pEC50: −log10 of the molar value. The source made the active and inactive calls. The calls are words filed in the database; no cut-off is given here.
# Tests used:
# [1] = molecular target: T1, Catechol O-methyltransferase (Homo sapiens, UniProt P21964); test: Substrate activity at COMT (unknown origin) assessed as N-(2-Fluoro-4,5-dimethoxyphenethyl)octanamide formation in presence of cofactor SAM at 180 mins by HPLC analysis; format: ADME; details: 3 h
# T1 sequence (P21964 whole entry): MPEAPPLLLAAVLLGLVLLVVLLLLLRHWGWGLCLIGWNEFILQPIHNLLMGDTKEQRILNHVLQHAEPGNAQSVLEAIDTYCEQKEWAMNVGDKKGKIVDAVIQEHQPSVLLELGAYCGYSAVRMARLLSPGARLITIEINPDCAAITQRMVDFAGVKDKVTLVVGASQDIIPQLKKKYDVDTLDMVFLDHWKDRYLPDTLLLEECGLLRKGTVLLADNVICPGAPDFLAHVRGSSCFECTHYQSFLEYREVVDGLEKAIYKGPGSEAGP
# Outline: (§1)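 COMT reaction for lipophilic substrates: Tris buffer pH 8.0 with MgCl2 and dithiothreitol, 10 µL Tween20, 300 nmol SAM, 300 nmol substrate (from 100 mM ethanol stock), 75 units COMT in 1% BSA, 37 °C for 2–4 h. Cooled on ice, centrifuged, CHCl3-extracted, residue in 1:1 MeCN/water analysed by HPLC against methylated references.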
# [2] = test system: HUVEC; test: Antiinflammatory activity in HUVEC assessed as inhibition of TNFalpha-stimulated VCAM1 expression at lower concentration measured after overnight incubation by Western blot analysis; format: functional, cell-based; details: Homo sapiens
# Outline: (§2)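 Primary HUVEC (from fresh umbilical cord, endothelial growth medium with 2% FBS, used at 80–90% confluence) treated with compound; VCAM-1 read-out under TNFα stimulation. Lysates in Triton/deoxycholate buffer; 15 µg protein resolved on 10% SDS-PAGE, semidry-blotted to PVDF, probed overnight at 4 °C for VCAM-1 or HO-1, visualized by ECL. Blots stripped and reprobed for β-actin as loading control.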
# [3] = test system: HUVEC; test: Protection against cold inflicted injury in HUVEC assessed as 25 to 100 uM pretreated for 2 hrs followed by washout and subsequent incubation for 20 hrs at 4 degC by LDH assay; format: functional, cell-based; details: Homo sapiens, dose 25-100 µM
# [4] = molecular target: Transient receptor potential cation channel subfamily V member 1 (Rattus norvegicus, UniProt O35433); test: (§3) Activation of rat TRPV1 transfected in HEK293 cells assessed as increase in calcium influx in presence of capsaicin by FURA-2-AM dye based fluorescence assay; format: cell-based
# Sequence of Transient receptor potential cation channel subfamily V member 1 (O35433 whole entry): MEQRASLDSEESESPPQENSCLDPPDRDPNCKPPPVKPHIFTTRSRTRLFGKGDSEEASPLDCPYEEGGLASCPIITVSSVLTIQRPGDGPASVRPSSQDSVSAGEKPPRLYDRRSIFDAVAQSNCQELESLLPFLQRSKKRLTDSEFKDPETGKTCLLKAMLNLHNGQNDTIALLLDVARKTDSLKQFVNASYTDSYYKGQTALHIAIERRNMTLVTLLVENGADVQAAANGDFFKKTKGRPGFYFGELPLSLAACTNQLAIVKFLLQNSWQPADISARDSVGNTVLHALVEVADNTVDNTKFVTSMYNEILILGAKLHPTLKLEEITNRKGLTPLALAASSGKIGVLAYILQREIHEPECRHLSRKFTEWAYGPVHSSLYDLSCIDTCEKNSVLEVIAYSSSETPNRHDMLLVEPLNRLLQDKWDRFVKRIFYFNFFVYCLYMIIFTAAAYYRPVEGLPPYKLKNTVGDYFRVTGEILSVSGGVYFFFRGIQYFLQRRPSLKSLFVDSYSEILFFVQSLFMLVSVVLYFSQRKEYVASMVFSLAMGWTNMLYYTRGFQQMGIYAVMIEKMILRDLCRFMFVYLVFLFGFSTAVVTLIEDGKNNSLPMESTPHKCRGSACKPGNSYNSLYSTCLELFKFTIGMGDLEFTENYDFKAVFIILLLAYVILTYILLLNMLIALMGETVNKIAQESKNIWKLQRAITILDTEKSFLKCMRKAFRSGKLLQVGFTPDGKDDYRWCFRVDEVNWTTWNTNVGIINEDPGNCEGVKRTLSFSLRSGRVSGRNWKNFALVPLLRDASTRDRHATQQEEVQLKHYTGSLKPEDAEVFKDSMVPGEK
# Outline: (§4)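 HEK293 transiently transfected with rat TRPV1, imaged 48 h later in HEPES-buffered extracellular solution (1.8 mM CaCl2) after 1 µM FURA-2AM loading. 340/380 nm excitation ratio at 510 nm, sampled at 0.5 Hz. Compound applied at several concentrations, then 10 µM capsaicin after washout to mark transfected cells. Peak minus baseline; each coverslip one experiment, n = 3–13; two-way ANOVA.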
# [5] = molecular target: Transient receptor potential cation channel subfamily V member 1 (Rattus norvegicus) (UniProt O35433); test: as §3; format: cell-based; details: filed as activator; outline: as §4
# Sequence of Transient receptor potential cation channel subfamily V member 1 (Rattus norvegicus) (O35433 whole entry): as above
# [6] = test system: HUVEC; test: Antiinflammatory activity in HUVEC assessed as inhibition of TNFalpha-stimulated VCAM1 expression at higher concentration measured after overnight incubation by Western blot analysis; format: functional, cell-based; details: Homo sapiens; outline: as §2
# [7] = molecular target: T2, Nuclear factor erythroid 2-related factor 2 (Homo sapiens) (UniProt Q16236); test: Activation of NRF2 in HUVEC assessed as induction of HO1 expression at higher concentration measured after overnight incubation by Western blot analysis; format: tissue-based; details: filed as activator; outline: as §2
# T2 sequence (whole entry): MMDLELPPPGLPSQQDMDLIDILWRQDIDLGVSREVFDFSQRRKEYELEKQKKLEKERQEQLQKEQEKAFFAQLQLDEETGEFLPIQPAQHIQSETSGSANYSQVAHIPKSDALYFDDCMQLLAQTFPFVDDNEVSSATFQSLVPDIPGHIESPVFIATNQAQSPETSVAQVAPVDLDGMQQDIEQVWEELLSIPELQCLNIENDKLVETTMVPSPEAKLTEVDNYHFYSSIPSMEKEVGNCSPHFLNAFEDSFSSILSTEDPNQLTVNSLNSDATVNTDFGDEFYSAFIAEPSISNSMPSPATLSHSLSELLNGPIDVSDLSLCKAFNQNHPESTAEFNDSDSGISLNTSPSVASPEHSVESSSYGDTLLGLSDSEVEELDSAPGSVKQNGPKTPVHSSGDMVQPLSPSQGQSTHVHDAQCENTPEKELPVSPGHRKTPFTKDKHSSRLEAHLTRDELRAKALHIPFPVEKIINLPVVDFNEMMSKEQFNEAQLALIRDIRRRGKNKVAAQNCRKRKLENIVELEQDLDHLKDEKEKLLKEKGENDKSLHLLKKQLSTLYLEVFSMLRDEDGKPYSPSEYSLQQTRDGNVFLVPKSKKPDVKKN
# [8] = Redox activity of compound assessed as quenching of luminescence by horseradish peroxidase coupled luminol assay; format: physicochemical
# Outline: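 Peroxidase-luminol chemiluminescence: serial dilutions in water added to mix of 2.5 mM luminol, 0.9 mM p-coumaric acid and H2O2, with HRP; quenching read immediately on a plate reader. Expressed relative to compound-free control; at least three independent measurements per concentration; EC50 from concentration–response; ANOVA with LSD post-hoc.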
# [9] = molecular target: T2, Nuclear factor erythroid 2-related factor 2 (Homo sapiens); test: Activation of NRF2 in HUVEC assessed as induction of HO1 expression at lower concentration measured after overnight incubation by Western blot analysis; format: tissue-based; outline: as §2
# [10] = molecular target: T1, Catechol O-methyltransferase; test: Substrate activity at COMT (unknown origin) assessed as N-(4-Hydroxy-3-methoxyphenethyl)octanamide formation in presence of cofactor SAM at 180 mins by HPLC analysis; format: ADME; details: 3 h; outline: as §1
# [11] = Lipophilicity, log D of compound in n-octanol and phosphate buffered saline at pH 7.5 by shake flask method; format: physicochemical
# Outline: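 Shake-flask partition of the 18F tracer between n-octanol and PBS at pH 7.5, following OECD guideline; n = 3.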
# [12] = Drug distribution in Lewis rat liver assessed as standard uptake value at 4.8 to 13.2 MBq measured at 8 min by PET imaging analysis; format: ADME, tissue-based; details: in vivo, dose 4.8-13.2 MBq
# [13] = Drug accumulation in Lewis rat bone at 4.8 to 13.2 MBq measured after 60 mins by PET imaging analysis; format: ADME, tissue-based, Bone element; details: in vivo, 1 h, dose 4.8-13.2 MBq
# [14] = Drug distribution in Lewis rat bone assessed as standard uptake value at 4.8 to 13.2 MBq measured after 120 mins; format: ADME, tissue-based, Bone element; details: in vivo, 2 h, dose 4.8-13.2 MBq
# [15] = Metabolic stability of compound in rat plasma assessed as compound recovery rate measured after 120 mins by radio-HPLC analysis; format: ADME, cell-free; details: read-out: Drug recovery
# Outline: (§5)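 18F tracer in PBS/3% EtOH (100 µL) shaken with rat plasma (200 µL) at 37 °C for 120 min. Samples at 30, 60, 120 min deproteinized with equal volume acetonitrile at 0 °C; supernatant analysed by radio-TLC and radio-HPLC for radiochemical purity and recovery.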
# [16] = Drug distribution in Lewis rat bladder assessed as standard uptake value at 4.8 to 13.2 MBq measured after 120 mins; format: ADME, tissue-based, Urinary bladder; details: in vivo, 2 h, dose 4.8-13.2 MBq
# [17] = Drug uptake in human HUVEC lysate extracts assessed as retention time incubated for 120 mins by HPLC analysis; format: ADME, subcellular; details: 2 h
# Outline: (§6)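 HUVEC incubated with ~450 kBq 18F tracer per well in 1 mL medium at 37 °C, normal atmosphere, for up to 120 min. Supernatant collected, cells washed 3× with PBS, lysed and scraped for gamma counting; associated activity expressed as % of applied dose. Lysate extracts analysed by radio-HPLC; three independent experiments, mean ± SD.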
# [18] = Metabolic stability of compound in rat plasma assessed as radiochemical purity measured after 120 mins by radio-HPLC analysis; format: ADME, cell-free; details: read-out: Stabilty; outline: as §5
# [19] = Drug transport in HUVEC assessed as cell association incubated for 120 mins by HPLC analysis; format: ADME, tissue-based; details: human, 2 h, in the assay text read “by gamma counting” for “by HPLC analysis”; outline: as §6
# [20] = Drug distribution in Lewis rat kidney assessed as standard uptake value at 4.8 to 13.2 MBq observed between 5 to 10 mins by PET imaging analysis; format: ADME, tissue-based; details: in vivo, dose lower 4.8 MBq, time lower 5 min, dose upper 13.2 MBq, time upper 10 min
# [21] = Drug distribution in Lewis rat bladder at 4.8 to 13.2 MBq measured within 30 mins by PET imaging; format: ADME, tissue-based, Urinary bladder; details: in vivo, 0.5 h, dose 4.8-13.2 MBq
structure (smiles),measurement,setting,value
CCCCCCCC(=O)NCCc1cc(O)c(O)cc1F,Drug metabolism,[1],Metabolite_Detected
same,Activity,[2],inactive
same,Activity,[3],Active
same,pEC50,[4],4.34
same,Activity,[5],Dose-dependent effect
same,Activity,[6],Active
same,Activity,[7],Active
same,pEC50,[8],4.49
same,Activity,[9],inactive
CCCCCCCC(=O)NCCc1ccc(O)c(O)c1,Drug metabolism,[10],Metabolite_Detected
same,Activity,[3],Active
same,pEC50,[4],5.15
same,Activity,[5],Dose-dependent effect
same,Activity,[6],Active
same,Activity,[7],Active
same,pEC50,[8],4.92
CCCCCCCC(=O)NCCc1cc(O)c(O)cc1[18F],logD,[11],3.35
same,SUV,[12],21 g/mL
same,Drug uptake,[13],Active
same,SUV,[14],9.8 g/mL
same,remaining at 2 h,[15],77%
same,SUV,[16],38.5 g/mL
same,Retention_time,[17],4.07 min
same,remaining at 2 h,[18],≥ 98%
same,Drug transport,[19],0.14 %ID
same,SUV,[20],8 g/mL
same,Drug uptake,[21],Active
